The structures appear in SMILES notation. The source made the active and inactive calls.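 The calls were made as follows: active = current rise at least 3 SD above the untreated control mean in each of two repeat wells; inactive = the rest.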

The source of these data is PubChem BioAssay.

Chain of Potassium voltage-gated channel subfamily KQT member 1 (Homo sapiens) (P51787 whole entry, looked up): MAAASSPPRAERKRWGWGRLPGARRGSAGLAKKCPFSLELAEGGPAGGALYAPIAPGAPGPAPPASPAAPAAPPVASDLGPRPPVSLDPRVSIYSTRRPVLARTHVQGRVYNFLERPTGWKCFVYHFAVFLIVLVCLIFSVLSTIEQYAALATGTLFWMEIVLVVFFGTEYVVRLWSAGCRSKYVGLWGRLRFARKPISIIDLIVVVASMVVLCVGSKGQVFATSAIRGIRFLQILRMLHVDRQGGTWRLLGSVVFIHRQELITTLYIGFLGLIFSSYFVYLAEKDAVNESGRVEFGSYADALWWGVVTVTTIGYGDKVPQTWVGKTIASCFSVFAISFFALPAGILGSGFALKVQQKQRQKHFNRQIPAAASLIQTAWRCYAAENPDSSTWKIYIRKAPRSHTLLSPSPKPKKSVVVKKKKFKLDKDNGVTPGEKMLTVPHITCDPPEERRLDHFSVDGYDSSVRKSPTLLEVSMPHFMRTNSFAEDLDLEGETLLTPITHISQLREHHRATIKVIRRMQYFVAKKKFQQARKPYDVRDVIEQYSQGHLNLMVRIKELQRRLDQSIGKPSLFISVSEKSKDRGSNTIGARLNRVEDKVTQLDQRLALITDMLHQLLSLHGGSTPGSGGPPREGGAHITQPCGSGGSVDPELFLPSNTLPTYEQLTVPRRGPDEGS

In the assay the target is Potassium voltage-gated channel subfamily KQT member 1 (Homo sapiens) (UniProt P51787). Description: KCNQ1 channel current potentiators, confirmation, orthogonal assay for KCNQ1 potentiator project, IonWorks patch clamp, KCNQ1-CHO cells (AID 493184). The settings on record: automated patch clamp current, at 10 µM. Summed up:
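Read-out: Percent current increase versus pre-compound level | Assay system: CHO cells carrying KCNQ1 | Measured by: Automated perforated-patch electrophysiology | Medium: External bath solution at pH 7.4 | Dosing: One dose, 10 µM final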
A general note: Patch clamp records ionic current or voltage across a cell membrane.
`CCOC(=O)c1c(NC(=S)NCCc2ccccc2)sc2c1CC(C(C)C)OC2` (stereo not given): the result was inactive.

Take `S=c1[nH]c(-c2ccccc2)cs1`: the outcome was inactive.

As for `CCc1ccc2[nH]c(C(=O)Nc3ccc(F)cc3Br)cc2c1`, the outcome was inactive.

As for `COc1ccc(/C=C2/SC(=S)N(NS(=O)(=O)c3ccccc3)C2=O)cc1`, the result was inactive.

As to `CCN(c1ccccc1)S(=O)(=O)c1ccc(OC)c(OC)c1`, the outcome was inactive.

As for `C[C@@H](NC(=O)[C@@H]1Cc2ccccc2CN1)C(=O)NC1CCCC1`, the outcome was inactive.

For `Cc1ccc(O)c(C(=O)CC(=O)c2cccc(F)c2)c1`, the outcome was inactive.

Take `Cc1sc(-n2c(C)cc(/C=C3\SC(=S)NC3=O)c2C)c(C#N)c1C`: the outcome was inactive.

Turning to `Cc1csc(N/N=C/c2ccc([N+](=O)[O-])cc2)n1`, the result was inactive.

On to `CCc1nc2sc3c(=O)[nH]cnc3c2c2c1CSC(C)(C)C2`, for which the result was inactive.

Consider `CC(C)C1=NN(C(=O)c2ccccc2)C(O)(C(C)(C)C)C1` (stereo not given), for which the result was inactive.

Turning to `C=C(C)CNC(=S)Nc1nc2c(cc1C(=O)OCC)CCCC2`, the outcome was inactive.

Regarding `CCCSc1nnc(-c2cnn(-c3ccccc3)c2-n2cccc2)n1C`, the outcome was inactive.

`Cc1cccc(C(=O)NC(=S)NNC(=O)COc2ccc(Cl)cc2)c1`: the outcome was inactive.

With `Cc1cccc(NC(=S)NNC(=O)c2csc3c2CCC(C)C3)c1` (stereo not given), the result was inactive.

Consider `O=C(COC(=O)c1cc(S(=O)(=O)N2CCOCC2)ccc1O)NCCc1ccccc1`, for which the outcome was inactive.

Take `CC(=O)N[C@H]1[C@H](OC2CCCCC2)O[C@H](COC(C)=O)[C@@H](OC(C)=O)[C@@H]1OC(C)=O`: the outcome was inactive.

Take `C=CCn1c(=S)[nH]c2scc(-c3cccs3)c2c1=O`: the result was inactive.

In the case of `Cc1ncc(CN2CCC(CO)(CCc3ccccc3)CC2)s1`, the result was inactive.

As for `COc1ccc(C(=O)NC(=S)N(Cc2ccccc2)Cc2ccccc2)cc1`, the result was inactive.

For the compound `C=CCN(CC=C)C(=S)NC(=O)Cc1cccc2ccccc12`, the result was inactive.

For the compound `CC(C)Cc1ccc(C(C)C(=O)Nc2ccc(O)cc2)cc1` (stereo not given), the outcome was inactive.

Turning to `O=C1Nc2cc(C(=O)NCCCN3CCOCC3)ccc2S/C1=C/c1cccc(Cl)c1`, the result was inactive.

Consider `O=c1c2ccccc2sn1-c1ccccc1`, for which the result was inactive.

Regarding `Cc1cc(C)nc(N(C#N)CC(=O)c2ccccc2)n1`, the result was inactive.

Regarding `COc1ccc2nc(N3C(=O)/C(=C/c4ccccc4)NC3=S)sc2c1`, the outcome was inactive.

For the compound `O=c1c2c(-c3ccco3)csc2nc(SCc2cn3cccnc3n2)n1-c1ccccc1`, the outcome was inactive.

In the case of `COc1cccc(N(C(=O)Cn2nnc(-c3ccc(C)o3)n2)C(C(=O)NC2CCCC2)c2ccncc2)c1` (stereo not given), the result was inactive.

As for `CCOC(=O)C(C)Oc1cccc2c(=O)n(CC(=O)NCc3ccc4c(c3)OCO4)ccc12` (stereo not given), the result was inactive.

On to `CCC(O)(CC)C(=O)NN(C(=O)CCl)c1ccccc1`, for which the result was inactive.

Regarding `CCCC(=O)Nc1ccc(S(=O)(=O)N2CCC(c3nc4ccccc4[nH]3)CC2)cc1`, the result was inactive.

As to `OC(C#CCCN1CCCCC1)(c1ccccc1)c1ccccc1`, the result was inactive.

Take `O=C1C(C2=C(O)c3ccccc3C2=O)=Nc2ccccc21`: the outcome was inactive.

Consider `Cc1ccc(-c2c(C)n([O-])c3c([n+]2=O)CCCC3)o1`, for which the outcome was inactive.

Take `O=C(c1cccnc1)N1N=C2CCCCCC2C1(O)C(F)(F)F` (stereo not given): the outcome was inactive.

`CCOC(=O)c1c(NC(=S)NC)sc2c1CC(C)(C)SC2`: the result was inactive.

`CC1=CC(=O)C(C(C)C)=CC1=NC(=O)c1ccc(C)cc1`: the outcome was inactive.

As for `CC1CN(C(=S)NC(=O)c2ccc(Cl)cc2)CC(C)O1` (stereo not given), the result was inactive.

For the compound `CCN(CC)c1ccc(/C=N/Nc2nc3ccccc3[nH]2)c(O)c1`, the result was inactive.

`S=C(Nc1ccc(Br)cc1)N1CCn2cccc2C1c1cccnc1` (stereo not given): the result was inactive.
